Measured values published in PubChem BioAssay AID504382 (The Scripps Research Institute Molecular Screening Center, 2011).
In all, about 2,500 compounds went through this assay and about 460 (18%) were called active. These entries were drawn from the full list. A number with no mark means an inactive call.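 The calls were made as follows: active = mean activation above a cutoff of low control average plus 3 SD from the earlier screen (cut at about 12% in these data); inactive = the rest.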

experiment: IANBD-channel fluorescence artefacts in buffer – biochemical, artefact control for cardiac RTF calcium sensitizer project, confirmation (AID 504382); conditions: IANBD fluorescence interference counterscreen, EC20 Ca2+, at 7.2 µM, stronger effect = higher value, scaled: EC20 calcium 0, EC100 calcium 100
Outline: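 Also added: EC20 calcium, 0.472 mM; dosing: single nominal 7.2 µM compound dose, 0.7% DMSO final; timing: 15 min, 25 °C; detection: fluorescence intensity, excitation 480 nm, emission 540 nm; replicates: each compound tested in triplicate wells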

Structure (SMILES)	fluorescence artifact activation
O=C1NC(=S)S/C1=C/c1ccc(N2CCOCC2)o1	1.59%
CCN(CC)c1ccc(/C=C2\C(=O)c3ccc(C(=O)O)cc3C2=O)cc1	8.82%
S=C1NC2=C(CCC/C2=C\c2ccccc2)C(c2ccccc2)N1 (stereo unspecified)	0.06%
O=C(C1=C(O)C(=O)N(c2nccs2)C1c1ccccc1)c1cc2ccccc2o1 (stereo unspecified)	-0.02%
CC(=O)NCC(O)c1ccc([N+](=O)[O-])cc1 (stereo unspecified)	-0.01%
CCOc1ccc(NC(=O)/C(C#N)=C/c2ccc(N3CCCC3)c(C)c2)cc1	0.06%
CN(C)CCCN1C(=O)c2cccc3c([N+](=O)[O-])ccc(c23)C1=O	14.2% (active)
CCN(CC)S(=O)(=O)c1ccc2[nH]c(=O)[nH]c2c1	0.38%
CCn1cc(/C=C/C(=O)Nc2c(C)nn(Cc3ccccc3C)c2C)cn1	0.05%
COc1cc(/C=C/C(=O)/C=C(O)/C=C/c2ccc(O)c(OC)c2)ccc1O	110% (active)
Cc1cccc(N2C(=O)c3cccc4c(N(C)CCO)ccc(c34)C2=O)c1	0.05%
C#CCOCCOCCOCCNc1nc(N2CCN(C(=O)CCCCCCCCCCNC(=O)[C@@H](CCSC)n3cc(CCO)nn3)CC2)nc(N2CCN(C(=O)CCCCCCCCCCNC(=O)[C@H](CCSC)n3cc(CCO)nn3)CC2)n1	0.15%
O=C1/C(=C\c2c(NCCOCCO)nc3ccccn3c2=O)SC(=S)N1Cc1ccco1	31.6% (active)
CC1=Nc2ccccc2/C1=C\c1nc(-c2ccc(F)cc2)oc1O	0.71%
O=C(Nc1ccccc1N1CCOCC1)C1CCN(S(=O)(=O)c2ccccc2F)CC1	-0.05%
O=C1c2ccsc2SCCN1Cc1ccc(F)cc1	7.58%
CCN(C(=O)CN1CCCc2cc(C)ccc21)c1c(N)n(Cc2ccccc2)c(=O)[nH]c1=O	0.2%
O=C1c2c(O)cc(O)cc2O[C@@]12c1c(cc(O)c3c1O[C@H](c1ccc(O)cc1)[C@@H](O)C3)O[C@@H]2c1ccc(O)cc1	0%
COC(=O)C1=NN(C(=O)c2ccc(Br)cc2)C(O)(C(C)(C)C)C1 (stereo unspecified)	1.09%
Cc1ccccc1N1C(=O)c2cccc3c(N(C)CCO)ccc(c23)C1=O	-0.04%
COC(=O)CCC(=O)OC1(C)C(=O)C2=CN(Cc3ccc(OC)cc3)C(c3ccc(OC)cc3)=CC2=C(Br)C1=O (stereo unspecified)	-0.01%
COc1ccccc1NS(=O)(=O)c1cc(NC(=O)CCNC(C)=O)ccc1N1CCCCC1	0.74%
O=C(CN1C(=O)NC2(CCCCC2)C1=O)Nc1ccccc1Cl	0.05%
NC(=O)NNC1=Nc2cccc3cccc1c23	1.01%
N#Cc1ccc(CSc2nnc(-c3cnccn3)o2)cc1	45.1% (active)
O=C(c1ccc(Cl)cc1)n1cnc2ccccc21	0.21%
